Cl transport mod: modulates chloride dependent transport by human KCC2; Q9H2X9; KCC2 cells, thallium flux FluoZin-2 fluorescence; B-score of Tl+ flux slope (higher = more flux/activation; lower = inhibition) at 10 µM; 2.2% of 190,000 active; AID 1456;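 active = thallium flux slope and its plate-corrected score both differing from the plate sample mean at a set confidence after two filtering rounds, in either direction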;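 note: slope of fluorescence scaled to starting intensity during 10 to 20 s after thallium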
WT yeast gro inh: growth inhibition of WT yeast, mitochondrial fusion screen | 2.1% of 190,000 active | AID 1362 | inhibition, % at 10 µM | mitochondrial fusion phenotypic screen, WT strain; in the data active = inhibition above about 58%; tested in S. cerevisiae
ROMK primary: human ROMK K+ channel modulation, primary screen. B-score at 10 µM. AID 1918. P48048. Tet-inducible ROMK, thallium flux fluorescence; actives lie on both sides. 2% of 130,000 active;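 active = signal ratio slope over the read window, or its plate-corrected B-score, at least 3 SD from the plate mean, either direction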;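 note: B-score of the F/F0 ratio slope over 7 to 12 s after thallium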
p47phox inh: p47phox (human) inhibition; P14598; p47phox/p22phox peptide binding, fluorescence polarization, 2 h; inhibition, % at 24.7 µM; 0.53% of 220,000 active; AID 1274;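 active = inhibition above about 30%, limit read from the data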;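 note: 0% = p47phox with labelled peptide and 100% = labelled peptide alone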
Target sequence (P14598 whole entry, looked up): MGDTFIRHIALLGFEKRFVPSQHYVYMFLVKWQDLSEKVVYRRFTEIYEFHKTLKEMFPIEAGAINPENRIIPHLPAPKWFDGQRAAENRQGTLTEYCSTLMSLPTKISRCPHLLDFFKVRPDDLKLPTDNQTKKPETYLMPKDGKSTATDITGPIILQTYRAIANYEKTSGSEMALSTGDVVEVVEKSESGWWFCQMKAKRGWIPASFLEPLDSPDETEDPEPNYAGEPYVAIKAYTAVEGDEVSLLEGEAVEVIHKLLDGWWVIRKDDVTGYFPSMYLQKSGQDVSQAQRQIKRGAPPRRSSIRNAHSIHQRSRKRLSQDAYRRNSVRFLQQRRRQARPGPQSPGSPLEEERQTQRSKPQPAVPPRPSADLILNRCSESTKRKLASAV
RBBP9 inhibitor: human RBBP9 hydrolase inhibition; recombinant RBBP9, FP-Rh probe fluorescence polarization; inhibition, % at 7.94 µM; 0.2% of 220,000 active;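 active = inhibition above the campaign mean of all tested compounds plus 3 SD, cut at about 14% in these data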;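 note: plate controls were DMSO wells with RBBP9 for no effect and wells lacking RBBP9 protein for full effect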
Target sequence (O75884 whole entry, looked up): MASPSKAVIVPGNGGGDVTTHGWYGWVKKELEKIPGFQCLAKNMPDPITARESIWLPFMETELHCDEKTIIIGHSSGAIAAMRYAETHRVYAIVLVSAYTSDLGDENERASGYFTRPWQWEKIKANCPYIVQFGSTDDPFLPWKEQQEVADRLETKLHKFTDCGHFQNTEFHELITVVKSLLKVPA
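Material: RBBP9 protein. Amount: RBBP9 at 2.5 µM in dispensed solution, before mixing. Schedule: 30 min then 45 min, 25 °C. Medium: Tris buffer pH 8.0, NaCl, Pluronic. Measured by: fluorescence polarization. Measure: percent inhibition from mP, scaled between DMSO and no-protein wells. Replication: one well per compound.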
14-3-3 Bad PPI: disrupts binding of bovine 14-3-3 zeta to phospho-Bad peptide | TR-FRET 14-3-3zeta/Dy647-pBad peptide displacement, 1 h | inhibition, % at 21.7 µM | AID 781 | 0.71% of 220,000 active;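 active = inhibition above about 70%, limit read from the data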;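 note: 0% = full 14-3-3 plus peptide FRET controls and 100% = background without 14-3-3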
KCC2 secondary: confirmation of human KCC2 transport modulators; shares compounds with Cl transport mod; HEK293-KCC2, thallium flux, FluoZin2 fluorescence; hits give high values; normalised thallium flux (F/F0 slope) at 10 µM; 15% of 3,700 active; AID 1713;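 active = thallium flux slope above the same plate's solvent-only control mean plus 3 SD; inconclusive = the two replicate wells disagree; inactive = no significant difference from solvent-only control wells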
KCC2 bumet counter: thallium flux despite bumetanide block in KCC2 cells, secondary assay 3; normalized thallium flux at 10 µM; shares compounds with Cl transport mod; AID 1714; HEK293-KCC2 + bumetanide/ouabain, thallium flux FluoZin2; hits give high values; 49% of 3,700 active;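 active = thallium entry rate above the same plate's blocked-transporter control wells by more than 3 SD; inconclusive = the two repeat wells disagree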;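 note: raw slope of fluorescence over initial fluorescence between 10 and 20 s after thallium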
KCC2 sec2: confirmation of human KCC2 transport modulators; AID 1715; normalized thallium flux at 10 µM; HEK293-KCC2, thallium flux FluoZin2 fluorescence; actives lie on both sides; F/F0 rise rate, 10–20 s post-thallium; 23% of 3,700 active; shares compounds with Cl transport mod;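 active = thallium flux slope more than 3 SD above or below the plate's solvent-only control mean, mostly below; inconclusive = the two repeat wells disagreed; inactive = no significant shift from solvent-only controls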;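 note: raw slope with 0.1% DMSO as baseline and bumetanide as block control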
HEK293 Tl flux: acts in parental HEK cells, KCC2 counter-screen | 46% of 3,700 active | thallium flux rate (normalised fluorescence) at 10 µM | AID 1716 | shares compounds with Cl transport mod | HEK293 parental cells, thallium flux FluoZin2, ouabain; baseline-ratio fluorescence slope, 10–20 s after thallium;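 active = thallium flux rate significantly above the same plate's solvent-only control wells, beyond their mean plus 3 SD; inconclusive = the two replicate wells gave conflicting results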
KCC2 ouabain: KCC2 (human) modulation, ouabain retest; 48% of 3,700 active; raw Tl+ flux slope (below DMSO = inhibition, above = activation) at 10 µM; HEK293-KCC2, thallium flux FluoZin2 fluorescence; bidirectional: low = inhibitor, high = activator; AID 1717; shares compounds with Cl transport mod;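 active = thallium flux slope beyond 3 SD from same-plate DMSO control mean in most replicates, usually higher, sometimes lower; inconclusive = repeat tests gave conflicting results; inactive = no significant difference from controls in most replicates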;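 note: slope of initial-normalized fluorescence between seconds 10 and 20 after thallium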
HEK counter2: acts in parental HEK cells, second KCC2 counter-screen; 33% of 3,700 active; thallium flux slope at 10 µM; shares compounds with Cl transport mod; AID 1718; HEK293 parental, thallium flux FluoZin-2 fluorescence slope;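 active = thallium flux slope above the same plate's solvent-control mean plus 3 SD in both duplicate wells; inconclusive = duplicate wells that disagreed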;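 note: run without ouabain in cells lacking the KCC2 cotransporter; slope of fluorescence scaled to its starting value between 10 and 20 s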
* hit, by the source's call. In the library only some 5.8% were active in any assay of this set; here they are far more common.

Cc1nc2ccccn2c1C(=O)CSc1cccc(Cl)c1 was read as Cl transport mod -0.0262, WT yeast gro inh 27.0, ROMK primary -2.25, p47phox inh -8.1, RBBP9 inhibitor -3.0 and 14-3-3 Bad PPI -1.2.
For O=C(COc1ccc(Cl)cc1)NNC(=O)c1ccccn1 the results were Cl transport mod 4.44*, WT yeast gro inh 18.8, p47phox inh -13.0, RBBP9 inhibitor -9.9, 14-3-3 Bad PPI -1.5, KCC2 secondary 0.01, KCC2 bumet counter 0.0191*, KCC2 sec2 0.0338, HEK293 Tl flux 0.0113*, KCC2 ouabain 0.0245 and HEK counter2 inconclusive.
COc1ccc(N2CCN(C(=O)CSc3nc4[nH]ncc4c(=O)n3-c3cccc4ccccc34)CC2)cc1 was read as Cl transport mod -4.39*, WT yeast gro inh 11.2, ROMK primary -0.816, p47phox inh 7.0, RBBP9 inhibitor -6.5, 14-3-3 Bad PPI -4.4, KCC2 secondary 0.00594, KCC2 bumet counter 0.00641*, KCC2 sec2 0.0265*, HEK293 Tl flux 0.00721, KCC2 ouabain 0.0149* and HEK counter2 0.0106.
CCn1c(O)c(N=Nc2ccc3ccccc3n2)c2ccccc21 was read as Cl transport mod 1.94, p47phox inh -33.5, RBBP9 inhibitor -4.6 and 14-3-3 Bad PPI -3.5.
For COc1ccc(-c2n[nH]c(=S)n2-c2cc(OC)ccc2OC)cc1 the results were p47phox inh 0.9, RBBP9 inhibitor -7.7 and 14-3-3 Bad PPI -4.5.
`CCOc1ccc2nc(SC3CC(=O)N(c4cccc(OC)c4)C3=O)sc2c1` (stereo unspecified) gave Cl transport mod 4.66*, WT yeast gro inh 32.1, ROMK primary 1.13, p47phox inh -29.6, RBBP9 inhibitor -0.8, 14-3-3 Bad PPI -22.1, KCC2 secondary 0.0238*, KCC2 bumet counter 0.0149*, KCC2 sec2 0.0329, HEK293 Tl flux 0.00929*, KCC2 ouabain 0.0216* and HEK counter2 inconclusive.
For CC1CC(OC(=O)CN2CCCCC2)CC(C)(C)C1 (stereo unspecified) the results were Cl transport mod 0.649, p47phox inh -14.9, RBBP9 inhibitor -1.7 and 14-3-3 Bad PPI 3.8.
Fc1ccc(-n2ncc3c(SCc4cccnc4)ncnc32)cc1 was read as Cl transport mod 21.3*, WT yeast gro inh 16.6, p47phox inh -17.4, RBBP9 inhibitor -2.5, 14-3-3 Bad PPI -7.7, KCC2 secondary 0.0188, KCC2 bumet counter 0.0256*, KCC2 sec2 inconclusive, HEK293 Tl flux 0.0292*, KCC2 ouabain 0.0308* and HEK counter2 0.0232*.
Screening Cc1ccc(C(=O)NNc2c3ccccc3nc3ccccc23)cc1 returned Cl transport mod -1.33, p47phox inh -5.2, RBBP9 inhibitor 2.1 and 14-3-3 Bad PPI 55.3.
COc1ccccc1C(=O)NNC(=O)c1sccc1-n1cccc1 was read as WT yeast gro inh -13.2, ROMK primary 0.013, p47phox inh -6.4, RBBP9 inhibitor 4.2, 14-3-3 Bad PPI -19.9, KCC2 secondary inconclusive, KCC2 bumet counter 0.0456*, KCC2 sec2 0.0483*, HEK293 Tl flux 0.0397*, KCC2 ouabain 0.0504* and HEK counter2 0.0396*.
`COC(=O)CSc1ncnc2c(C)csc12` gave Cl transport mod -1.14, p47phox inh 0.6, RBBP9 inhibitor -5.6 and 14-3-3 Bad PPI -0.3.
For COc1ccc(-c2ccc(CO)o2)cc1N the results were Cl transport mod 0.154, WT yeast gro inh 0.7, ROMK primary 0.635, p47phox inh -6.2, RBBP9 inhibitor -0.8 and 14-3-3 Bad PPI -14.1.
`Cc1ccc(NC(=O)CN(C)Cc2nc3c(Br)cc(Br)cc3c(=O)[nH]2)cc1` gave Cl transport mod -0.00599, WT yeast gro inh 5.4, ROMK primary 0.00232, p47phox inh -53.9, RBBP9 inhibitor -3.7 and 14-3-3 Bad PPI -17.1.
Screening O=C(Nc1nnc(C(F)(F)F)s1)C1COc2ccccc2O1 (stereo unspecified) returned Cl transport mod -3.79*, WT yeast gro inh 16.2, p47phox inh -8.5, RBBP9 inhibitor -1.6, 14-3-3 Bad PPI 7.0, KCC2 secondary 0.00825, KCC2 bumet counter 0.00684, KCC2 sec2 0.0347, HEK293 Tl flux 0.00428, KCC2 ouabain 0.0184 and HEK counter2 0.0121.
Screening O=[N+]([O-])c1ccc2[nH]c(O)c(N=NC3CCS(=O)(=O)C3)c2c1 (stereo unspecified) returned Cl transport mod -0.147, p47phox inh -9.4, RBBP9 inhibitor -0.4 and 14-3-3 Bad PPI -0.5.
`S=c1[nH]cnc2scc(-c3ccc(Br)cc3)c12` gave Cl transport mod 48.1*, WT yeast gro inh -3.4, ROMK primary 1.68, p47phox inh -35.3, RBBP9 inhibitor -5.8, 14-3-3 Bad PPI -29.9, KCC2 secondary 0.0548*, KCC2 bumet counter 0.144*, KCC2 sec2 inconclusive, HEK293 Tl flux inconclusive, KCC2 ouabain 0.0936* and HEK counter2 0.0268*.
CC(C)(C)NC(=O)C(=O)NNC(=O)c1cccc(F)c1 was read as Cl transport mod 20.8*, WT yeast gro inh -10.6, ROMK primary 0.154, p47phox inh 5.4, RBBP9 inhibitor 3.6, 14-3-3 Bad PPI 0.7, KCC2 secondary 0.006, KCC2 bumet counter 0.0254*, KCC2 sec2 0.0385*, HEK293 Tl flux 0.0238*, KCC2 ouabain 0.0319* and HEK counter2 0.0255*.

Screening results: PubChem BioAssay, several laboratories
